In ChEMBL document CHEMBL4680127, “Rational design and Structure-Activity relationship of coumarin derivatives effective on HIV-1 protease and partially on HIV-1 reverse transcriptase” (Eur J Med Chem, 2020):

Columns and labels:
[1] = system: Human immunodeficiency virus 1; experiment: Antiviral activity against wild type HIV1 assessed as inhibitory effect on virus producing cells at 10 uM by cell based inhibition assay; format: functional
Summary of the method: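 Late-stage single-round assay: compound at 10 μM was added to the medium of virus-producing cells 5 h after transfection and incubated 48 h. Pseudotyped virus from the supernatant then infected SupT1 cells for 48 h. Luciferase in the newly infected cells gave percent inhibition. Quadruplicate.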

[2] = target: Human immunodeficiency virus type 1 protease (Human immunodeficiency virus 1, UniProt Q72874); experiment: Inhibition of recombinant HIV1 protease measured assessed as hydrolysis of fluorogenic substrate by FRET assay
Summary of the method: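 Wild-type HIV-1 protease activity was read by FRET. Each assay was run in triplicate. IC50 values are means (±1 standard deviation) from three independent experiments.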

[3] = target: T1, Human immunodeficiency virus type 1 reverse transcriptase (Human immunodeficiency virus 1, UniProt Q72547); experiment: Inhibition of HIV-1BH10 reverse transcriptase expressed in Escherichia coli assessed as polymerization by one-step real time RT-PCR assay
[4] = target: T1, Human immunodeficiency virus type 1 reverse transcriptase; experiment: Inhibition of HIV-1 NL4-3 reverse transcriptase expressed in Escherichia coli assessed as polymerization by one-step real-time RT-PCR assay
[5] = system: Human immunodeficiency virus 1; experiment: Antiviral activity against wild type HIV1 assessed as inhibitory effect on virus infected cells at 10 uM by cell based inhibition assay; format: functional
Summary of the method: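 Single-round assay of the early stage: SupT1 cells were first infected with pseudotyped HIV-1, then exposed to compound at 10 μM for 48 h. Luciferase activity was measured and expressed as percent inhibition.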

[6] = system: Human immunodeficiency virus 1; experiment: Antiviral activity against wild type HIV1 infected in human SupT1 cells assessed as inhibitory effect at 100 nM by cell based inhibition assay; format: functional; settings: Human immunodeficiency virus 1, SUP-T1
Summary of the method: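 1×10^6 SupT1 cells were infected with HIV-1 NL4-3 by spin infection, with 10 µg/mL polybrene and test agent at 100 nM present during infection. Activity is expressed as percent inhibition of viral growth.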

SMILES | inhibition at 10 µM [1] | IC50 [2] | IC50 [3] | IC50 [4] | inhibition at 10 µM [5] | inhibition at 0.1 µM [6]
CC(C)CN(C[C@@H](O)[C@H](Cc1ccccc1)NC(=O)O[C@H]1CO[C@H]2OCC[C@H]21)S(=O)(=O)c1ccc(N)cc1 | 30.8% |  |  |  |  | 
COc1ccc(S(=O)(=O)N(CC(C)C)C[C@@H](O)[C@H](Cc2ccccc2)NCc2cc(=O)oc3cc(O)ccc23)cc1 | 88.8% | 0.053 µM |  |  |  | 
COc1ccc(S(=O)(=O)N(CC(C)C)C[C@@H](O)[C@H](Cc2ccccc2)NC(=O)Oc2c3occc3cc3ccc(=O)oc23)cc1 |  | 0.12 µM | > 1000 µM |  |  | 
COc1ccc(S(=O)(=O)N(CC(C)C)C[C@@H](O)[C@H](Cc2ccccc2)NC(=O)c2cc3ccc(OC)cc3oc2=O)cc1 |  | 0.0467 µM |  | 370 µM | 8.28% | 
CC(C)CN(C[C@@H](O)[C@H](Cc1ccccc1)NC(=O)c1cc2ccc(O)cc2oc1=O)S(=O)(=O)c1ccc(N)cc1 |  | 0.0277 µM |  | 554 µM | 27% | 
CC(C)CN(C[C@@H](O)[C@H](Cc1ccccc1)NC(=O)Oc1c2occc2cc2ccc(=O)oc12)S(=O)(=O)c1ccc([N+](=O)[O-])cc1 |  | 1.53 µM | > 1000 µM |  |  | 
COc1ccc(S(=O)(=O)N(CC(C)C)C[C@@H](O)[C@H](Cc2ccccc2)NC(=O)Cc2cc(=O)oc3cc(O)ccc23)cc1 | 82.9% | 0.00162 µM |  | 459 µM |  | 45.5%
CC(C)CN(C[C@@H](O)[C@H](Cc1ccccc1)NC(=O)Cc1cc(=O)oc2cc(N(C)C)ccc12)S(=O)(=O)c1ccc([N+](=O)[O-])cc1 |  | 0.276 µM | > 1000 µM |  | 14.7% | 
CC(C)CN(C[C@@H](O)[C@H](Cc1ccccc1)NC(=O)c1cc2ccccc2oc1=O)S(=O)(=O)c1ccc(N)cc1 |  | 0.156 µM |  | 75.3 µM | 1.34% | 
CC(C)CN(C[C@@H](O)[C@H](Cc1ccccc1)NCc1cc(=O)oc2cc(O)ccc12)S(=O)(=O)c1ccc([N+](=O)[O-])cc1 | 73.2% | 0.14 µM |  |  |  | 
CC(C)CN(C[C@@H](O)[C@H](Cc1ccccc1)NC(=O)c1cc2ccccc2oc1=O)S(=O)(=O)c1ccc([N+](=O)[O-])cc1 |  | 0.298 µM | > 1000 µM |  | 27.1% | 
COc1ccc2c(CC(=O)N[C@@H](Cc3ccccc3)[C@H](O)CN(CC(C)C)S(=O)(=O)c3ccc([N+](=O)[O-])cc3)cc(=O)oc2c1 |  | 0.0558 µM |  | 373 µM | 43.7% | 
CC(C)CN(C[C@@H](O)[C@H](Cc1ccccc1)NC(=O)c1cc2ccc(O)cc2oc1=O)S(=O)(=O)c1ccc([N+](=O)[O-])cc1 | 74% | 0.0621 µM |  | 189 µM | 91% | 
COc1ccc(S(=O)(=O)N(CC(C)C)C[C@@H](O)[C@H](Cc2ccccc2)NC(=O)c2cc3ccc(O)cc3oc2=O)cc1 |  | 0.0395 µM |  | 421 µM | 12.3% | 
CC(C)CN(C[C@@H](O)[C@H](Cc1ccccc1)NC(=O)Cc1cc(=O)oc2cc(O)ccc12)S(=O)(=O)c1ccc([N+](=O)[O-])cc1 | 73.4% | 0.0111 µM |  | 367 µM | 3.91% | 
COc1ccc(S(=O)(=O)N(CC(C)C)C[C@@H](O)[C@H](Cc2ccccc2)NC(=O)c2ccc3oc(=O)ccc3c2)cc1 | 99.5% | 0.00184 µM |  | 597 µM | 1.26% | 
CC(C)CN(C[C@@H](O)[C@H](Cc1ccccc1)NC(=O)c1ccc2oc(=O)ccc2c1)S(=O)(=O)c1ccc([N+](=O)[O-])cc1 | 98.5% | 0.0026 µM | > 1000 µM |  |  | 
CC(C)CN(C[C@@H](O)[C@H](Cc1ccccc1)NC(=O)Cc1cc(=O)oc2cc(N(C)C)ccc12)S(=O)(=O)c1ccc(N)cc1 |  | 0.0751 µM |  | 572 µM | 18.4% | 
COc1ccc(S(=O)(=O)N(CC(C)C)C[C@@H](O)[C@H](Cc2ccccc2)NC(=O)Oc2ccc3c(C)cc(=O)oc3c2)cc1 |  | 0.16 µM | > 1000 µM |  |  | 
COc1ccc2cc(C(=O)N[C@@H](Cc3ccccc3)[C@H](O)CN(CC(C)C)S(=O)(=O)c3ccc(N)cc3)c(=O)oc2c1 |  | 0.102 µM |  | 706 µM | 23.2% | 
CC(C)CN(C[C@@H](O)[C@H](Cc1ccccc1)NC(=O)c1ccc2oc(=O)ccc2c1)S(=O)(=O)c1ccc(N)cc1 | 98.7% | 0.0004 µM |  | 398 µM | 5.61% | 
COc1ccc2c(CC(=O)N[C@@H](Cc3ccccc3)[C@H](O)CN(CC(C)C)S(=O)(=O)c3ccc(N)cc3)cc(=O)oc2c1 |  | 0.0154 µM |  | 411 µM | 7.72% | 
CC(C)CN(C[C@@H](O)[C@H](Cc1ccccc1)NC(=O)Cc1cc(=O)oc2cc(O)ccc12)S(=O)(=O)c1ccc(N)cc1 | 17.9% | 0.0379 µM | > 1000 µM |  |  | 
COc1ccc(S(=O)(=O)N(CC(C)C)C[C@@H](O)[C@H](Cc2ccccc2)NC(=O)Cc2cc(=O)oc3cc(N(C)C)ccc23)cc1 |  | 0.211 µM |  | 355 µM | 43.8% | 
COc1ccc2cc(C(=O)N[C@@H](Cc3ccccc3)[C@H](O)CN(CC(C)C)S(=O)(=O)c3ccc([N+](=O)[O-])cc3)c(=O)oc2c1 |  | 0.221 µM | > 1000 µM |  | 0.45% | 
COc1ccc(S(=O)(=O)N(CC(C)C)C[C@@H](O)[C@H](Cc2ccccc2)NC(=O)Cc2cc(=O)oc3cc(OC)ccc23)cc1 |  | 0.0155 µM |  | 242 µM | 17.7% | 
Cc1cc(=O)oc2cc(OC(=O)N[C@@H](Cc3ccccc3)[C@H](O)CN(CC(C)C)S(=O)(=O)c3ccc([N+](=O)[O-])cc3)ccc12 |  | 1.02 µM | > 1000 µM |  |  | 
COc1ccc(S(=O)(=O)N(CC(C)C)C[C@@H](O)[C@H](Cc2ccccc2)NC(=O)c2cc3ccccc3oc2=O)cc1 |  | 0.0728 µM |  | 474 µM | 44.8% | 
O=C1Nc2ccc(Cl)cc2[C@@](C#CC2CC2)(C(F)(F)F)O1 [EFAVIRENZ] | 100% |  |  |  |  | 
Cc1ccnc2c1NC(=O)c1cccnc1N2C1CC1 [NEVIRAPINE] |  |  |  |  |  | 77%
